How the values were obtained:
Assay type in all cases: ADME
[1] = Tested for the half life period at the pH of 2.5; details: pH 2.5
Summary of the method: (§1)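 Hydrolysis followed by HPLC at 37 °C: 2 mM solutions in phosphate mobile phase B with 4 mM 2,6-lutidine as internal standard, pH set to 2.5 or 7.2 with HCl or KOH. Reverse-phase gradient of acetonitrile/mobile phase B, detection at 250 nm. Half-life derived from disappearance over time. For fast pH 7.2 conversion, acidic solution brought to 7.2 then back to 2.5 (<1 min).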

[2] = Tested for the half life period at the pH of 7.2; details: pH 7.2; summary of the method: as §1
[3] = Tested for the half life period at the pH of 2.5; Stable; details: pH 2.5; summary of the method: as §1
[4] = Tested for the half life period at the pH of 7.2; Stable; details: pH 7.2; summary of the method: as §1

Compound	half-life [1]	half-life [2]	T1/2 [3]	T1/2 [4]	T1/2 [1]
O=C(O)[C@@H]1CSC(c2ncccc2O)=N1	8.74 h	–	–	Stable	–
O=C(O)[C@@H]1CSC(c2ccccc2O)=N1	31.7 h	–	–	Stable	–
deaza-desmethyl-DFT complex with iron (III)	–	–	–	Stable	> 480 h

Second part, the compound after the results:

half-life [1]	half-life [2]	T1/2 [3]	T1/2 [4]	T1/2 [1]	Compound
4.18 h	< 1 min	–	–	–	N[C@@H](CSC(=O)c1ccccc1O)C(=O)O
–	–	Stable	Stable	–	O=C(N[C@@H](CS)C(=O)O)c1ccccc1O
18.6 h	–	–	Stable	–	C[C@]1(C(=O)O)CSC(c2ncccc2O)=N1 [DESFERRITHIOCIN]

— ChEMBL document CHEMBL1127449, “An investigation of desferrithiocin metabolism” (J Med Chem, 1994)
